Assay results published in article PMC11661184 (bioRxiv, 2024).
Residue numbers refer to the chain shown, from its start. Names and notes keep the numbering of the source. No end group written: not given here.

B1: hTRPA1^Δ1079–1119 (protein)
chain: MKRSLRKMWRPGEKKEPQGVVYEDVPDDTEDFKESLKVVFEGSAYGLQNFNKQKKLKRCDDMDTFFLHYAAAEGQIELMEKITRDSSLEVLHEMDDYGNTPLHCAVEKNQIESVKFLLSRGANPNLRNFNMMAPLHIAVQGMNNEVMKVLLEHRTIDVNLEGENGNTAVIIACTTNNSEALQILLKKGAKPCKSNKWGCFPIHQAAFSGSKECMEIILRFGEEHGYSRQLHINFMNNGKATPLHLAVQNGDLEMIKMCLDNGAQIDPVEKGRCTAIHFAATQGATEIVKLMISSYSGSVDIVNTTDGCHETMLHRASLFDHHELADYLISVGADINKIDSEGRSPLILATASASWNIVNLLLSKGAQVDIKDNFGRNFLHLTVQQPYGLKNLRPEFMQMQQIKELVMDEDNDGCTPLHYACRQGGPGSVNNLLGFNVSIHSKSKDKKSPLHFAASYGRINTCQRLLQDISDTRLLNEGDLHGMTPLHLAAKNGHDKVVQLLLKKGALFLSDHNGWTALHHASMGGYTQTMKVILDTNLKCTDRLDEDGNTALHFAAREGHAKAVALLLSHNADIVLNKQQASFLHLALHNKRKEVVLTIIRSKRWDECLKIFSHNSPGNKCPITEMIEYLPECMKVLLDFCMLHSTEDKSCRDYYIEYNFKYLQCPLEFTKKTPTQDVIYEPLTALNAMVQNNRIELLNHPVCKEYLLMKWLAYGFRAHMMNLGSYCLGLIPMTILVVNIKPGMAFNSTGIINETSDHSEILDTTNSYLIKTCMILVFLSSIFGYCKEAGQIFQQKRNYFMDISNVLEWIIYTTGIIFVLPLFVEIPAHLQWQCGAIAVYFYWMNFLLYLQRFENCGIFIVMLEVILKTLLRSTVVFIFLLLAFGLSFYILLNLQDPFSSPLLSIIQTFSMMLGDINYRESFLEPYLRNELAHPVLSFAQLVSFTIFVPIVLMNLLIGLAVGDIAEVQKHASLKRIAMQVELHTSLEKKLPLWFLRKVDQKSTIVYPNKPRSGGMLFHIFCFLFCTGEIRQEIPNADKSLEMEILKQKYRLKDLTFLLEKQHELIKLIIQKMEIISET
B2: hTRPA1^S488-T1078: minimal hTRPA1 construct previously used for structural determination, retains the CaMBD (protein)
chain: SPLHFAASYGRINTCQRLLQDISDTRLLNEGDLHGMTPLHLAAKNGHDKVVQLLLKKGALFLSDHNGWTALHHASMGGYTQTMKVILDTNLKCTDRLDEDGNTALHFAAREGHAKAVALLLSHNADIVLNKQQASFLHLALHNKRKEVVLTIIRSKRWDECLKIFSHNSPGNKCPITEMIEYLPECMKVLLDFCMLHSTEDKSCRDYYIEYNFKYLQCPLEFTKKTPTQDVIYEPLTALNAMVQNNRIELLNHPVCKEYLLMKWLAYGFRAHMMNLGSYCLGLIPMTILVVNIKPGMAFNSTGIINETSDHSEILDTTNSYLIKTCMILVFLSSIFGYCKEAGQIFQQKRNYFMDISNVLEWIIYTTGIIFVLPLFVEIPAHLQWQCGAIAVYFYWMNFLLYLQRFENCGIFIVMLEVILKTLLRSTVVFIFLLLAFGLSFYILLNLQDPFSSPLLSIIQTFSMMLGDINYRESFLEPYLRNELAHPVLSFAQLVSFTIFVPIVLMNLLIGLAVGDIAEVQKHASLKRIAMQVELHTSLEKKLPLWFLRKVDQKSTIVYPNKPRSGGMLFHIFCFLFCTGEIRQEIPNADKSLEMEILKQKYRLKDLTFLLEKQHELIKLIIQKMEIISET
B3: hTRPA1^M62-T1078: hTRPA1 construct containing full ARD but lacking the structurally unresolved N- and C-termini (protein)
chain: MDTFFLHYAAAEGQIELMEKITRDSSLEVLHEMDDYGNTPLHCAVEKNQIESVKFLLSRGANPNLRNFNMMAPLHIAVQGMNNEVMKVLLEHRTIDVNLEGENGNTAVIIACTTNNSEALQILLKKGAKPCKSNKWGCFPIHQAAFSGSKECMEIILRFGEEHGYSRQLHINFMNNGKATPLHLAVQNGDLEMIKMCLDNGAQIDPVEKGRCTAIHFAATQGATEIVKLMISSYSGSVDIVNTTDGCHETMLHRASLFDHHELADYLISVGADINKIDSEGRSPLILATASASWNIVNLLLSKGAQVDIKDNFGRNFLHLTVQQPYGLKNLRPEFMQMQQIKELVMDEDNDGCTPLHYACRQGGPGSVNNLLGFNVSIHSKSKDKKSPLHFAASYGRINTCQRLLQDISDTRLLNEGDLHGMTPLHLAAKNGHDKVVQLLLKKGALFLSDHNGWTALHHASMGGYTQTMKVILDTNLKCTDRLDEDGNTALHFAAREGHAKAVALLLSHNADIVLNKQQASFLHLALHNKRKEVVLTIIRSKRWDECLKIFSHNSPGNKCPITEMIEYLPECMKVLLDFCMLHSTEDKSCRDYYIEYNFKYLQCPLEFTKKTPTQDVIYEPLTALNAMVQNNRIELLNHPVCKEYLLMKWLAYGFRAHMMNLGSYCLGLIPMTILVVNIKPGMAFNSTGIINETSDHSEILDTTNSYLIKTCMILVFLSSIFGYCKEAGQIFQQKRNYFMDISNVLEWIIYTTGIIFVLPLFVEIPAHLQWQCGAIAVYFYWMNFLLYLQRFENCGIFIVMLEVILKTLLRSTVVFIFLLLAFGLSFYILLNLQDPFSSPLLSIIQTFSMMLGDINYRESFLEPYLRNELAHPVLSFAQLVSFTIFVPIVLMNLLIGLAVGDIAEVQKHASLKRIAMQVELHTSLEKKLPLWFLRKVDQKSTIVYPNKPRSGGMLFHIFCFLFCTGEIRQEIPNADKSLEMEILKQKYRLKDLTFLLEKQHELIKLIIQKMEIISET
B4: hTRPA1^Δ1–61 (protein)
chain: MDTFFLHYAAAEGQIELMEKITRDSSLEVLHEMDDYGNTPLHCAVEKNQIESVKFLLSRGANPNLRNFNMMAPLHIAVQGMNNEVMKVLLEHRTIDVNLEGENGNTAVIIACTTNNSEALQILLKKGAKPCKSNKWGCFPIHQAAFSGSKECMEIILRFGEEHGYSRQLHINFMNNGKATPLHLAVQNGDLEMIKMCLDNGAQIDPVEKGRCTAIHFAATQGATEIVKLMISSYSGSVDIVNTTDGCHETMLHRASLFDHHELADYLISVGADINKIDSEGRSPLILATASASWNIVNLLLSKGAQVDIKDNFGRNFLHLTVQQPYGLKNLRPEFMQMQQIKELVMDEDNDGCTPLHYACRQGGPGSVNNLLGFNVSIHSKSKDKKSPLHFAASYGRINTCQRLLQDISDTRLLNEGDLHGMTPLHLAAKNGHDKVVQLLLKKGALFLSDHNGWTALHHASMGGYTQTMKVILDTNLKCTDRLDEDGNTALHFAAREGHAKAVALLLSHNADIVLNKQQASFLHLALHNKRKEVVLTIIRSKRWDECLKIFSHNSPGNKCPITEMIEYLPECMKVLLDFCMLHSTEDKSCRDYYIEYNFKYLQCPLEFTKKTPTQDVIYEPLTALNAMVQNNRIELLNHPVCKEYLLMKWLAYGFRAHMMNLGSYCLGLIPMTILVVNIKPGMAFNSTGIINETSDHSEILDTTNSYLIKTCMILVFLSSIFGYCKEAGQIFQQKRNYFMDISNVLEWIIYTTGIIFVLPLFVEIPAHLQWQCGAIAVYFYWMNFLLYLQRFENCGIFIVMLEVILKTLLRSTVVFIFLLLAFGLSFYILLNLQDPFSSPLLSIIQTFSMMLGDINYRESFLEPYLRNELAHPVLSFAQLVSFTIFVPIVLMNLLIGLAVGDIAEVQKHASLKRIAMQVELHTSLEKKLPLWFLRKVDQKSTIVYPNKPRSGGMLFHIFCFLFCTGEIRQEIPNADKSLEMEILKQKYRLKDLTFLLEKQHELIKLIIQKMEIISETEDDDSHCSFQDRFKKEQMEQRNSRWNTVLRAVKAKTHHLEP
B5: L1107A (protein, UniProt O75762 1-1119, looked up, variant L1107A)
Transient receptor potential …: MKRSLRKMWRPGEKKEPQGVVYEDVPDDTEDFKESLKVVFEGSAYGLQNFNKQKKLKRCDDMDTFFLHYAAAEGQIELMEKITRDSSLEVLHEMDDYGNTPLHCAVEKNQIESVKFLLSRGANPNLRNFNMMAPLHIAVQGMNNEVMKVLLEHRTIDVNLEGENGNTAVIIACTTNNSEALQILLKKGAKPCKSNKWGCFPIHQAAFSGSKECMEIILRFGEEHGYSRQLHINFMNNGKATPLHLAVQNGDLEMIKMCLDNGAQIDPVEKGRCTAIHFAATQGATEIVKLMISSYSGSVDIVNTTDGCHETMLHRASLFDHHELADYLISVGADINKIDSEGRSPLILATASASWNIVNLLLSKGAQVDIKDNFGRNFLHLTVQQPYGLKNLRPEFMQMQQIKELVMDEDNDGCTPLHYACRQGGPGSVNNLLGFNVSIHSKSKDKKSPLHFAASYGRINTCQRLLQDISDTRLLNEGDLHGMTPLHLAAKNGHDKVVQLLLKKGALFLSDHNGWTALHHASMGGYTQTMKVILDTNLKCTDRLDEDGNTALHFAAREGHAKAVALLLSHNADIVLNKQQASFLHLALHNKRKEVVLTIIRSKRWDECLKIFSHNSPGNKCPITEMIEYLPECMKVLLDFCMLHSTEDKSCRDYYIEYNFKYLQCPLEFTKKTPTQDVIYEPLTALNAMVQNNRIELLNHPVCKEYLLMKWLAYGFRAHMMNLGSYCLGLIPMTILVVNIKPGMAFNSTGIINETSDHSEILDTTNSYLIKTCMILVFLSSIFGYCKEAGQIFQQKRNYFMDISNVLEWIIYTTGIIFVLPLFVEIPAHLQWQCGAIAVYFYWMNFLLYLQRFENCGIFIVMLEVILKTLLRSTVVFIFLLLAFGLSFYILLNLQDPFSSPLLSIIQTFSMMLGDINYRESFLEPYLRNELAHPVLSFAQLVSFTIFVPIVLMNLLIGLAVGDIAEVQKHASLKRIAMQVELHTSLEKKLPLWFLRKVDQKSTIVYPNKPRSGGMLFHIFCFLFCTGEIRQEIPNADKSLEMEILKQKYRLKDLTFLLEKQHELIKLIIQKMEIISETEDDDSHCSFQDRFKKEQMEQRNSRWNTVARAVKAKTHHLEP
B6: Quad: hTRPA1 W1103A/V1106A/L1107A/V1110A (protein)
chain: B5 Transient receptor potential … with W1103A, V1106A, V1110A
B7: RK/AA (protein)
chain: B5 Transient receptor potential … with R1102A, A1107L, K1111A

System: CaM (Calmodulin-agarose)
Assay: CaM-agarose pulldown of TRPA1 constructs
Assay type: binding
Details: for CaM binding of MBP-tagged C-terminal peptides: expressed in HEK293T; for CaM binding of truncated hTRPA1 constructs: CaM-agarose pulldown, HEK293T lysate, immunoblot; for CaM binding at basal Ca2+ concentration: n=3 independent experiments
Outline: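 HEK293T cells were transfected with tagged TRPA1 constructs and lysed after 16-24 h in Tris pH 8.0 buffer containing 5 mM DDM and 500 µM EGTA. Free Ca²⁺ was set with CaCl₂, calculated from EGTA constants. 100 µg lysate was incubated with CaM-agarose for 1 h at 4 °C, washed, then eluted with 5 mM EGTA. Detection was by anti-FLAG or anti-MBP immunoblot, with tubulin input control. Enrichment is relative to the maximum within each replicate.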

Row | Molecule | CaM binding of truncated hTRPA1 constructs | CaM binding at basal Ca2+ concentration | further results
1 | hTRPA1^1099–1119: MBP-tagged smaller fragment of hTRPA1 C-terminus (RNSRWNTVLRAVKAKTHHLEP; also: MBP-tagged) |  |  | CaM binding of MBP-tagged C-terminal peptides (absence or presence of Ca2+): bound CaM in a Ca^2+-dependent manner
2 | hTRPA1^1079–1119: MBP-tagged full hTRPA1 unresolved C-terminus (EDDDSHCSFQDRFKKEQMEQRNSRWNTVLRAVKAKTHHLEP; also: MBP-tagged) |  |  | CaM binding of MBP-tagged C-terminal peptides (absence or presence of Ca2+): bound CaM in a Ca^2+-dependent manner
3 | WT mouse: WT mouse TRPA1, MBP-tagged |  |  | CaM binding of TRPA1 species orthologues (MBP-tagged constructs, absence or presence of Ca2+, four independent experiments): bound CaM in a Ca^2+-dependent manner
4 | B1 | ablated Ca^2+/CaM binding |  | 
5 | B2 | failed to bind CaM in vitro |  | 
6 | B3 | failed to bind CaM |  | 
7 | B4 | did not affect Ca^2+/CaM binding |  | 
8 | B5 |  | partial reduction in binding | 
9 | B6 |  | similarly ablated CaM binding | 
10 | B7 |  | similarly ablated CaM binding | 
